Experimental data: ChEMBL document CHEMBL4038277, “Design, synthesis and biological evaluation of 7-methylimidazo[1,5-a]pyrazin-8(7H)-one derivatives as BRD4 inhibitors” (Bioorg Med Chem, 2017)

How the values were obtained:
[1] = system: HL-60; test: Antiproliferative activity against BRD4-sensitive human HL60 cells after 72 hrs by CCK8 assay; format: functional, cell-based; settings: HL-60, 72 h
Method in brief: (§1)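 Cells seeded at 1 × 10^4 per well in 100 µL IMDM with 20% FBS. After 12 h, triple-diluted compound series added in 50 µL. Read 72 h after seeding: CCK-8 reagent added, 4 h at 37 °C, absorbance at 450 nm, blank-corrected relative to untreated control. IC50 fitted from the curve. Means ± SD from three independent experiments.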

[2] = system: K562; test: Antiproliferative activity against BRD4-independent human K562 cells after 72 hrs by CCK8 assay; format: functional, cell-based; settings: K562, 72 h; method in brief: as §1
[3] = system: MV4-11; test: Antiproliferative activity against BRD4-sensitive human MV411 cells after 72 hrs by CCK8 assay; format: functional, cell-based; settings: MV4-11, 72 h; method in brief: as §1
[4] = target: T1, Bromodomain-containing protein 4 (Homo sapiens, UniProt O60885); test: Inhibition of BRD4-BD1 (44 to 168 residues) (unknown origin) using histone H4 peptide as substrate preincubated for 15 mins followed by addition of substrate measured after 60 mins by AlphaScreen assay
[5] = target: T1, Bromodomain-containing protein 4; test: Inhibition of BRD4-BD2 (333 to 460 residues) (unknown origin) using histone H4 peptide as substrate preincubated for 15 mins followed by addition of substrate measured after 60 mins by AlphaScreen assay
[6] = target: T1, Bromodomain-containing protein 4; test: Inhibition of recombinant human His-tagged BRD4-BD1 expressed in bacteria using biotinylated H4-tetraacetyl peptide as substrate after 20 mins by AlphaScreen assay

`Cc1sc2c(c1C)C(c1ccc(Cl)cc1)=N[C@@H](CC(=O)OC(C)(C)C)c1nnc(C)n1-2` showed an IC50 [1] of 110 nM, an IC50 [2] of 9120 nM and an IC50 [3] of 80 nM.

In the case of `CCS(=O)(=O)Nc1ccc(Oc2ccc(F)cc2F)c(-c2cn(C)c(=O)c3[nH]ccc23)c1` [MIVEBRESIB], the IC50 [4] is reported as 74 nM, the IC50 [5] is reported as 69 nM and the IC50 [1] is reported as 90 nM. The IC50 [2] was > 10000 nM, the IC50 [3] was 70 nM and the Ki [6] was 15 nM.

`CCS(=O)(=O)c1ccc(Oc2cccc(NS(=O)(=O)c3ccccc3F)c2)c(-c2cn(C)c(=O)c3cncn23)c1` showed an IC50 [4] of 240 nM and an IC50 [5] of 170 nM.

Compound `Cn1cc(-c2cc(S(C)(=O)=O)ccc2Oc2cccc(NCc3ccc(F)cc3)c2)n2cncc2c1=O` has an IC50 [4] of 680 nM, an IC50 [5] of 320 nM and an IC50 [1] of 1400 nM. The IC50 [2] was > 10000 nM and the IC50 [3] was 950 nM.

Work on `CCS(=O)(=O)c1ccc(Oc2ccc(F)cc2F)c(-c2cn(C)c(=O)c3cncn23)c1` yielded an IC50 [4] of 240 nM, an IC50 [5] of 260 nM and an IC50 [1] of 620 nM. The IC50 [2] was > 10000 nM and the IC50 [3] was 410 nM.

In the case of `CCS(=O)(=O)c1ccc(Oc2cccc(NS(=O)(=O)c3cccs3)c2)c(-c2cn(C)c(=O)c3cncn23)c1`, the IC50 [4] is reported as 390 nM and the IC50 [5] is reported as 280 nM.

With `CCS(=O)(=O)c1ccc(Oc2cccc(NCc3ccc(C#N)cc3)c2)c(-c2cn(C)c(=O)c3cncn23)c1` the IC50 [4] was 130 nM, the IC50 [5] was 76 nM and the IC50 [1] was 570 nM. The IC50 [2] was > 10000 nM and the IC50 [3] was 180 nM.

For `Cn1cc(-c2cc(S(C)(=O)=O)ccc2Oc2cccc(NCc3ccc(C#N)cc3)c2)n2cncc2c1=O`, the IC50 [4] was 350 nM, the IC50 [5] was 180 nM and the IC50 [1] was 6100 nM. For the same compound, the IC50 [2] was > 10000 nM and the IC50 [3] was 4200 nM.

`CCS(=O)(=O)c1ccc(Oc2cccc(NS(=O)(=O)c3ccc(OC)cc3)c2)c(-c2cn(C)c(=O)c3cncn23)c1` showed an IC50 [4] of 200 nM and an IC50 [5] of 140 nM.

`CC(=O)Nc1ccc(CNc2cccc(Oc3ccc(S(C)(=O)=O)cc3-c3cn(C)c(=O)c4cncn34)c2)cc1` gave an IC50 [4] of 380 nM and an IC50 [5] of 180 nM.

`COc1cccc(CNc2cccc(Oc3ccc(S(C)(=O)=O)cc3-c3cn(C)c(=O)c4cncn34)c2)c1` gave an IC50 [4] of 430 nM, an IC50 [5] of 190 nM and an IC50 [1] of 1530 nM. For the same compound, the IC50 [2] was > 10000 nM and the IC50 [3] was 1160 nM.

`CCS(=O)(=O)c1ccc(Oc2cccc(NCc3ccc(NC(C)=O)cc3)c2)c(-c2cn(C)c(=O)c3cncn23)c1` gave an IC50 [4] of 130 nM, an IC50 [5] of 40 nM and an IC50 [1] of 2860 nM. The IC50 [2] was > 10000 nM and the IC50 [3] was 170 nM.

`Cn1cc(-c2cc(S(C)(=O)=O)ccc2Oc2ccc(F)cc2F)n2cncc2c1=O` was tested, and the IC50 [4] was 520 nM, the IC50 [5] was 580 nM and the IC50 [1] was 2860 nM. The IC50 [2] was > 10000 nM and the IC50 [3] was 1850 nM.

For `CCS(=O)(=O)c1ccc(Oc2ccc(F)cc2)c(-c2cn(C)c(=O)c3cncn23)c1`, the IC50 [4] was 200 nM, the IC50 [5] was 220 nM and the IC50 [1] was 940 nM. For the same compound, the IC50 [2] was > 10000 nM and the IC50 [3] was 780 nM.
